Measurements taken from article PMC5890913 (Cancer research, 2017).

Experiments:
[1] = tested on: PSA and FKBP5 gene expression in LNCaP cells; experiment: AR-target gene expression; assay type: cell-based; settings: 0.1 nM R1881, 24 hours
LNCaP cells = experiment: LNCaP cell proliferation; assay type: cell-based; settings: 0.1 nM R1881, 6 days
AR = settings: no reference given; cited from earlier work
[2] = target: T1, progesterone receptor (PR) (Homo sapiens, UniProt P06401); experiment: PR transactivation in HEK-293 cells; assay type: cell-based; settings: HEK-293, progesterone
T1 sequence (P06401 1-933): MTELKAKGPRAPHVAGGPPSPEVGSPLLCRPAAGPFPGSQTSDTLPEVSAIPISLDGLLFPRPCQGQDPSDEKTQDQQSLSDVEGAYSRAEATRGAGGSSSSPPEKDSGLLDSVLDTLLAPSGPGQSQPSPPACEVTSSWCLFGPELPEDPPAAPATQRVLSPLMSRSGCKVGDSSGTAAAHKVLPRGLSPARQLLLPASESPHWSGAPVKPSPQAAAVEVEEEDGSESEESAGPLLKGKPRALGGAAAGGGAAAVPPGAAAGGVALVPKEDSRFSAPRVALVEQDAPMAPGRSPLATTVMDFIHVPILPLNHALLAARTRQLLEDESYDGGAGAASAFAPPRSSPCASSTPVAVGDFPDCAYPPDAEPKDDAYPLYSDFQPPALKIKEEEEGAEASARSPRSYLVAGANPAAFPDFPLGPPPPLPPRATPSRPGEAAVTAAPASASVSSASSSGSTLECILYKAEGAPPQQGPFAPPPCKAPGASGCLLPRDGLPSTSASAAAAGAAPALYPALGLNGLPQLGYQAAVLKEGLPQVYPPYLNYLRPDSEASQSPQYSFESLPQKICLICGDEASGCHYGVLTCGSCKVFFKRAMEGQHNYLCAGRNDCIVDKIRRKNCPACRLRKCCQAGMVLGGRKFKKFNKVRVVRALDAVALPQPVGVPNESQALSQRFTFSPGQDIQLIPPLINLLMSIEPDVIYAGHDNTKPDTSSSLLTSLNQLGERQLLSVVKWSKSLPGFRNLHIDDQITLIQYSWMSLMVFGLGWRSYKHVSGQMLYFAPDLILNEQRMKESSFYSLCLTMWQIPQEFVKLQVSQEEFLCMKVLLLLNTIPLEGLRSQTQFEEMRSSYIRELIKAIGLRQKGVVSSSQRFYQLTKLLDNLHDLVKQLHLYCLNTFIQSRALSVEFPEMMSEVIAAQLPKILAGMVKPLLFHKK

[3] = tested on: F876L-AR in LNCaP-EnzR cells; experiment: PSA expression in enzalutamide-resistant LNCaP-EnzR cells; assay type: cell-based; settings: F876L mutant, 0.1 nM R1881
AR-FL in AD1 cells = experiment: AR full length protein level by Western blot in AD1 cells; assay type: cell-based; settings: 24 hours
How it was run: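 AD1 cells expressing full-length AR were kept for 2 days in medium containing charcoal-stripped serum, then treated for 24 hours. Protein was extracted and Western blotted for AR using the N-terminal AR-N20 antibody, with actin as the loading control.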

[4] = tested on: FKBP5 expression in 22RV1 cells; experiment: AR-V7-dependent FKBP5 expression in 22RV1 cells; assay type: cell-based; settings: 22RV1, charcoal stripped serum, 48 hours
22RV1 xenograft = 22RV1 xenograft in castrated NSG mice; assay type: in vivo
[5] = tested on: Pr-3001 patient-derived xenograft; experiment: Patient-derived xenograft Pr-3001 in castrated NSG mice; assay type: in vivo; settings: over the course of 14 days
How it was run: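 The CRPC patient specimen was collected in RPMI with penicillin/streptomycin and fungizone, minced, digested with collagenase for 2 hours and washed in serum-free medium. It was implanted subcutaneously as 1 mm³ fragments in castrated NSG mice, n=8–10 per group. At 100–200 mm³, mice were randomized to vehicle or test compound, and tumor volume was measured thrice weekly.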

panel of kinases = experiment: Cross-reactivity with a panel of kinases; assay type: biochemical
PR in T47D cells = target: T2, PR in T47D cells (Homo sapiens, UniProt P06401); experiment: PR protein level by Western blot in T47D cells; assay type: cell-based
T2 sequence (P06401 1-933): T1 sequence (P06401 1-933)
How it was run: (§1)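 T47D breast cancer cells were plated in growth medium and treated with a range of test compound doses. PR, ER and actin levels were read by Western blot, with actin as the loading control.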

ER in T47D cells = ER in T47D cells (Homo sapiens, UniProt P03372); experiment: ER protein level by Western blot in T47D cells; assay type: cell-based
ER in T47D cells, sequence (P03372 whole entry): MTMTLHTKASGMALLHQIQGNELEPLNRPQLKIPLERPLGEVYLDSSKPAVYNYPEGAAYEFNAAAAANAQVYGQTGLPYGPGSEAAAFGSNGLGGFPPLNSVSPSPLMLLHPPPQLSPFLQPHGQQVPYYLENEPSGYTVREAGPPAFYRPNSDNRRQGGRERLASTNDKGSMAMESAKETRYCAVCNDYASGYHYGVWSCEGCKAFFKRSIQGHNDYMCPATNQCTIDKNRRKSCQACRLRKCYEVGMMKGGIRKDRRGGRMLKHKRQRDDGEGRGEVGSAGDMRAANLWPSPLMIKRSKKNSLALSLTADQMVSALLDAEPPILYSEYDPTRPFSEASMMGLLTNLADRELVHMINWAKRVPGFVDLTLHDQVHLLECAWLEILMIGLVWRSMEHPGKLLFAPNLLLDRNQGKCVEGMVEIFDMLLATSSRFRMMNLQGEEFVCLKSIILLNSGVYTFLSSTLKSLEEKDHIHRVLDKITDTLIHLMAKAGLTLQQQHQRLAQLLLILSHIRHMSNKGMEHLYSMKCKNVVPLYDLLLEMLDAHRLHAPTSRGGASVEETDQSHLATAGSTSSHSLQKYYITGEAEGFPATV
How it was run: as §1

[6] = target: T3, glucocorticoid receptor (GR) in PC-3 cells (Homo sapiens, UniProt P04150); experiment: GR protein level in transiently transfected PC-3 cells; assay type: cell-based; settings: transient transfection
T3 sequence (P04150 1-777): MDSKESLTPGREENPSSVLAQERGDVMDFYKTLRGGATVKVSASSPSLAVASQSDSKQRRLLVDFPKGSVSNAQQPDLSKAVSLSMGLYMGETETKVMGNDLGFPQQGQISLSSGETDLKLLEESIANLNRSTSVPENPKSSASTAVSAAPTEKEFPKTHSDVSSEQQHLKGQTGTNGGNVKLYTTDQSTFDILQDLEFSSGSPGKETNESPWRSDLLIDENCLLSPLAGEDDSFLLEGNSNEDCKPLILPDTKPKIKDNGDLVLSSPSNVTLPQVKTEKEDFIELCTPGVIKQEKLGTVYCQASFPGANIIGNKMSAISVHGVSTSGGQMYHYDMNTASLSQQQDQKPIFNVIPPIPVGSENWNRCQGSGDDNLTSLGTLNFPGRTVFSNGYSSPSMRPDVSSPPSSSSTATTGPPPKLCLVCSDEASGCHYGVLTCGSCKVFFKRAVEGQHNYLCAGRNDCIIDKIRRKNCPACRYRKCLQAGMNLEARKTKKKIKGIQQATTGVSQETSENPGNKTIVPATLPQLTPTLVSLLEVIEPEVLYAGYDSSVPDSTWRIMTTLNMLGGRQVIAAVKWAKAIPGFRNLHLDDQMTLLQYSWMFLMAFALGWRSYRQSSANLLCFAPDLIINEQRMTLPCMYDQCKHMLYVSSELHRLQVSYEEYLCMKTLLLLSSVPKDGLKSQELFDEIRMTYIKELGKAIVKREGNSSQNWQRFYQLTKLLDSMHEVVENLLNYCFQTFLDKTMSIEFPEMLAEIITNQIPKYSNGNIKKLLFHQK

[7] = tested on: AR recruitment to PSA enhancer ARE; experiment: ChIP: AR recruitment to the PSA enhancer ARE in LNCaP cells; assay type: cell-based; settings: 10 μM pre-treatment 30 minutes, 0.1 nM R1881 2 hours
[8] = tested on: NDRG1 and MT2A pre-mRNAs in LNCaP cells; experiment: Early induction of NDRG1 and MT2A pre-mRNAs in LNCaP cells; assay type: cell-based; settings: 10 μM, 0.1 nM R1881

SMILES: C[C@@](O)(Cn1ccc2cc(F)ccc21)C(=O)Nc1ccc(C#N)c(C(F)(F)F)c1 [(R)-UT-155]
- inhibition of R1881-induced FKBP5 expression [1]: at concentrations comparable to that observed with UT-155
- inhibition of LNCaP proliferation (LNCaP cells): inhibited the proliferation of LNCaP cells

SMILES: COc1ccc(/C=C/C(=O)/C=C(O)/C=C/c2ccc(OC)c(OC)c2)cc1OC [ASC-J9]
- concentrations inducing AR degradation (AR): greater than 10 μM

SMILES: C[C@](O)(Cn1ccc2cc(F)ccc21)C(=O)Nc1ccc(C#N)c(C(F)(F)F)c1 [UT-155]
- inhibition of PR transactivation [2]: at concentration comparable to that of the AR
- inhibition of PSA expression in LNCaP-EnzR [3]: inhibited the expression of PSA
- effect on AR expression in AD1 cells (AR-FL in AD1 cells): reduces AR expression
- inhibition of AR-V7-dependent FKBP5 expression [4]: inhibited
- inhibition of 22RV1 xenograft growth (22RV1 xenograft; 100 mg/kg/day s.c.): 53%
- inhibition of Pr-3001 growth [5]: 40–60%
- inhibition of kinase activity (panel of kinases): no significant inhibition
- effect on PR protein levels (PR in T47D cells): no effect
- effect on ER protein levels (ER in T47D cells): no effect
- effect on GR protein levels [6]: no effect on GR
- inhibition of AR recruitment to the ARE on the PSA enhancer [7]: failed to inhibit
- inhibition of R1881-dependent increase in NDRG1 and MT2A pre-mRNAs at 1 and 2 hours [8]: failed to inhibit

SMILES: CNC(=O)c1ccc(N2C(=S)N(c3ccc(C#N)c(C(F)(F)F)c3)C(=O)C2(C)C)cc1F [enzalutamide, reference compound]
- effect on growth of 22RV1 tumors (22RV1 xenograft; 30 mg/kg/day s.c.): no effect
- inhibition of AR recruitment to the ARE on the PSA enhancer [7]: inhibited
